Source: PubChem BioAssay (several laboratories)
CSC inhib = cancer stem cell inhibition | inhibition, % at 7.5 µM | cancer stem cell-like cells viability, luminescence | hit rate 1.1% among 300,000; in the data active means inhibition above about 75%; tested in HMLE shEcad cells
SKKanGAS inh = blocks kanamycin growth of S. pyogenes SKKanGAS strain; inhibition, % at 7.5 µM; BacTiter-Glo, 6 h; AID 1662; hit rate 1.3% among 300,000;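 active means mean replicate score, as percent of positive control median, at least 50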;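 further: strain carries kanamycin resistance gene driven by streptokinase promoter and grows in 40 µg/ml kanamycin; loss of luminescence reflects streptokinase promoter inhibition or plain growth inhibition; 0% = median of DMSO wells and 100% = positive control at its reference dose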
Beta cell apopt = beta cell apoptosis inhibition. hit rate 0.8% among 300,000. AID 435005. protection from apoptosis, % (no concentration beside the values). INS-1E cytokine-induced death, ATP luminescence, 48 h; percent of positive-control rescue, neutral wells zero;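 active means Every replicate reaches about 75%, or at least half do and their mean reaches it too, limit read from the data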;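 further: 0% = cytokine-treated negative control wells and 100% = positive control rescue; higher means more ATP so stronger rescue from cytokine killing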
L major viab = inhibitors of Leishmania major promastigote growth; Leishmania major promastigotes, resazurin fluorescence viability; inhibition, % at 10 µM; hit rate 9% among 200,000; AID 1063; in the data active means inhibition above about 50%;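 further: promastigotes grown with compound for 44 hours at 28 °C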
T cruzi repl = blocks replication of Trypanosoma cruzi | T. cruzi beta-gal in NIH3T3, luminescence, 90 h | inhibition, % (no concentration beside the values) | hit rate 1.4% among 300,000 | AID 1885;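 active means mean inhibition across valid replicates above about 55%, limit read from the data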;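 further: signal also drops with host cell toxicity which is not excluded here; 0% = plate median of DMSO wells and 100% = zero luminescence signal; higher percent means less beta-gal luminescence so fewer parasites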
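assay system = mouse NIH/3T3 fibroblasts infected with β-gal-expressing T. cruzi Tulahuen C4 | input = 5,000 NIH/3T3 host cells per well | buffer or medium = DMEM plus 2% FBS | timing = 3 h host attachment, then at least 90 h co-culture | measured by = GalScreen luminescence, 60 min | evaluation = luminescence reflecting intracellular parasite burden, expressed as percent inhibition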
Mdm2-MdmX inh = disrupts the human Mdm2-MdmX interaction; inhibition, % at 8 µM; SaOS-2 split-luciferase Mdm2/MdmX complementation, luminescence; O15151+Q00987; hit rate 3% among 330,000; AID 485346;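 active means inhibition of at least 50% at 8 µM in the primary screen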
Target sequence (O15151 whole entry, looked up): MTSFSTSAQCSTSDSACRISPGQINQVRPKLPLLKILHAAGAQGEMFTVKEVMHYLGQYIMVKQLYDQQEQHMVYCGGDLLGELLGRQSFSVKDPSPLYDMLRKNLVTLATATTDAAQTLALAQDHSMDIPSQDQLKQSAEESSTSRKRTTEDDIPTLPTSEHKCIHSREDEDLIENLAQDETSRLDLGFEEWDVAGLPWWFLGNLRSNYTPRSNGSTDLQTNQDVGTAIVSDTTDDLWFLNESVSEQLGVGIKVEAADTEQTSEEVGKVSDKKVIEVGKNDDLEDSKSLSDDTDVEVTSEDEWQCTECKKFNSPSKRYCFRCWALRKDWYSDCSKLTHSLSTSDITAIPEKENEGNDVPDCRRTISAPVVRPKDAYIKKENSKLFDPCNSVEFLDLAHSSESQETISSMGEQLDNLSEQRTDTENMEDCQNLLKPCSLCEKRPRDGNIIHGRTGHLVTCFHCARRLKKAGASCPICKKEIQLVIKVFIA
Target sequence (Q00987 whole entry, looked up): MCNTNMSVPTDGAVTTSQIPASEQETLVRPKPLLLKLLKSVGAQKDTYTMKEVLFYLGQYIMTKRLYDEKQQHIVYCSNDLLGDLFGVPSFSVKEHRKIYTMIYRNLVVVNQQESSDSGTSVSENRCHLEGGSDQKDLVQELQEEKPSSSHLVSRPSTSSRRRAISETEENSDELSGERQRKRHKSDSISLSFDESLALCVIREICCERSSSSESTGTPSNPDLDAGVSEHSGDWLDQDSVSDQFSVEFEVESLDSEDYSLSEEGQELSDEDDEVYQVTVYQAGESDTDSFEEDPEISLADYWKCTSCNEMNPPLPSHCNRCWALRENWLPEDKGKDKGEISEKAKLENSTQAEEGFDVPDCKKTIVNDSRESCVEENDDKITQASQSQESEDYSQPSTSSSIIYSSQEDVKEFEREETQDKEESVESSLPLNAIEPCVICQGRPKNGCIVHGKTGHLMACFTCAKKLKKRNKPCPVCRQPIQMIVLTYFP
Starred values were filed as active, the others as inactive. Sampled rows, rich in hits. Any-hit rate of the full collection: about 9.4%.

`CCN(CC)CCNC(=O)c1cc2cc(Br)ccc2s1` gave CSC inhib 49, SKKanGAS inh -8, Beta cell apopt 0, L major viab 96*, T cruzi repl 49 and Mdm2-MdmX inh -6.
`Cc1noc(NC(=O)c2ccccc2C(F)(F)F)c1C#N` gave CSC inhib -8, SKKanGAS inh 3, Beta cell apopt -3, L major viab -3, T cruzi repl -14 and Mdm2-MdmX inh 14.
`CCO[C@H]1OC(C(=O)N2CCN(Cc3ccc4c(c3)OCO4)CC2)=C[C@@H](C2CC2)[C@@H]1CCCO` gave CSC inhib -10, SKKanGAS inh 2, Beta cell apopt -2, L major viab 77*, T cruzi repl -1 and Mdm2-MdmX inh 11.
`CCC(NC(=O)CCc1c(C)c2cc3c(C)c(C)oc3cc2oc1=O)C(=O)N[C@@H](Cc1ccccc1)C(=O)O` (stereo partly specified) gave CSC inhib -13, SKKanGAS inh 61*, Beta cell apopt 2, T cruzi repl 3 and Mdm2-MdmX inh -26.
For S=C(Nc1ccc(Cl)cc1)Nc1cccc2cnccc12 the results were CSC inhib 52, SKKanGAS inh 3, Beta cell apopt 91*, L major viab 3, T cruzi repl 25 and Mdm2-MdmX inh 11.
Screening S=C(NC1CCCCC1)N1CCN(C2CCCCC2)CC1 returned CSC inhib 4, SKKanGAS inh -2, Beta cell apopt 3, L major viab 91*, T cruzi repl 3 and Mdm2-MdmX inh 12.
`O=c1c2ccccc2nc(SCc2nc3ccccc3s2)n1CCCO` gave CSC inhib -2, SKKanGAS inh -4, Beta cell apopt -5, L major viab 10, T cruzi repl 0 and Mdm2-MdmX inh -50.
Screening Cc1ccc(CN2CC(C(=O)N3CC=C(c4ccccc4)CC3)CC2=O)cc1 (stereo unspecified) returned CSC inhib -11, SKKanGAS inh -4, Beta cell apopt 0, T cruzi repl 7 and Mdm2-MdmX inh 17.
`CCOc1ccc(C(=O)C(CN2CCOCC2)c2ccccc2)cc1` (stereo unspecified) gave CSC inhib 58, SKKanGAS inh 2, Beta cell apopt -4, L major viab 99* and T cruzi repl -9.
`Cc1ccc(C(=O)CN(C(=O)c2ccc(Cl)cc2)N2C(=O)CCC2=O)cc1` gave CSC inhib -4, SKKanGAS inh 2, Beta cell apopt 1, L major viab 89*, T cruzi repl -16 and Mdm2-MdmX inh 5.
`CCN(CC)C(=S)Nc1ccc([N+](=O)[O-])cc1` gave CSC inhib 1, SKKanGAS inh 1, Beta cell apopt -2, L major viab 59*, T cruzi repl -12 and Mdm2-MdmX inh 20.
For O=C(NCCc1ccccc1)c1ccc(CS(=O)(=O)Cc2ccccc2F)o1 the results were SKKanGAS inh -2, Beta cell apopt 5, L major viab 0, T cruzi repl 9 and Mdm2-MdmX inh 4.
O=C(CCNS(=O)(=O)c1ccccc1)OCC(=O)c1ccc[nH]1 was read as CSC inhib -8, SKKanGAS inh 1, Beta cell apopt -2, T cruzi repl -3 and Mdm2-MdmX inh 2.
Screening CCOc1ccc(/C=C2/Sc3ccc(C(=O)NCC4CCCO4)cc3N(C)C2=O)cc1OC (stereo unspecified) returned CSC inhib 1, SKKanGAS inh 26, Beta cell apopt 0, T cruzi repl -3 and Mdm2-MdmX inh 40.
`Cc1cccc(Nc2nnc(SCC(=O)c3c(N)n(C4CC4)c(=O)[nH]c3=O)s2)c1` gave CSC inhib 20, Beta cell apopt 0 and Mdm2-MdmX inh 22.
`O=C1/C(=C/c2cccnc2)Oc2cc(OS(=O)(=O)c3ccc(Cl)cc3)ccc21` gave CSC inhib 12, SKKanGAS inh 13, Beta cell apopt -3, L major viab 14, T cruzi repl 1 and Mdm2-MdmX inh 9.
For COc1ccc(Cc2nnc(NC(=O)CSc3ccccc3)s2)cc1OC the results were CSC inhib 0, SKKanGAS inh -3, Beta cell apopt -10, L major viab 51*, T cruzi repl -1 and Mdm2-MdmX inh 3.
For OCC[C@H]1C[C@@H](O)[C@H](O)[C@@]2(Cc3ccccc3CO2)O1 the results were CSC inhib -8, Beta cell apopt -4 and Mdm2-MdmX inh 9.
`O=[N+]([O-])c1ccccc1/C=N/N1CCN(c2ccncc2S(=O)(=O)N2CCCCC2)CC1` gave CSC inhib 4, SKKanGAS inh 19, Beta cell apopt 9, L major viab 99*, T cruzi repl 76* and Mdm2-MdmX inh 26.
For Cc1c(C=O)c2ccccc2n1CC(=O)NCc1ccc2c(c1)OCO2 the results were CSC inhib -7, SKKanGAS inh -14, Beta cell apopt 3, L major viab 10, T cruzi repl -16 and Mdm2-MdmX inh 8.
For CC(Oc1ccc(Cl)cc1Cl)c1nc(-c2ccc(NC(=O)c3cccnc3)cc2)no1 (stereo unspecified) the results were CSC inhib 20, SKKanGAS inh 26, Beta cell apopt 101*, L major viab 95*, T cruzi repl 41 and Mdm2-MdmX inh 17.
Cc1ccccc1C1c2[nH]c3ccccc3c2C[C@H]2C(=O)N(C3CCN(Cc4ccccc4)CC3)CC(=O)N12 (stereo partly specified) was read as CSC inhib 11, SKKanGAS inh 2, Beta cell apopt 6, T cruzi repl 61* and Mdm2-MdmX inh 19.
For CC(C)C(=O)c1cn(CC(=O)NCC2CCCO2)c2ccccc12 (stereo unspecified) the results were CSC inhib -10, SKKanGAS inh 1, Beta cell apopt -3, L major viab -6, T cruzi repl -5 and Mdm2-MdmX inh 7.
For O=C(c1ccco1)N1CCN(C(c2ccccc2Cl)c2nnnn2Cc2ccco2)CC1 (stereo unspecified) the results were Beta cell apopt -1, L major viab 43 and Mdm2-MdmX inh 13.
`CC(C)(C)c1cnnn1-c1ccc(C=O)cc1` gave CSC inhib 1, SKKanGAS inh 0, L major viab 3, T cruzi repl -20 and Mdm2-MdmX inh -16.
For O=C(N/N=C/c1ccccc1O)c1cc(=O)[nH]c2ccccc12 the results were SKKanGAS inh 4, L major viab 99*, T cruzi repl -7 and Mdm2-MdmX inh -13.
Cc1ccc(S(=O)(=O)N/N=C/c2cccc3nccnc23)cc1 was read as CSC inhib 0, SKKanGAS inh 3, Beta cell apopt 0, T cruzi repl 0 and Mdm2-MdmX inh 4.
For COc1cc2c(cc1NC(=O)CN(C)Cc1cccc(OC)c1OC)oc1ccccc12 the results were CSC inhib 99*, SKKanGAS inh 0, Beta cell apopt -8, L major viab 6, T cruzi repl 43 and Mdm2-MdmX inh 17.
`CC1CCN(c2ccc(C(=O)Nc3ccc4c(c3)OCO4)cc2[N+](=O)[O-])CC1` gave CSC inhib 78*, SKKanGAS inh 3, Beta cell apopt 13, L major viab 98*, T cruzi repl 25 and Mdm2-MdmX inh 18.
